Measured values: ChEMBL document CHEMBL4627365, “Dithiocarbamate prodrugs activated by prostate specific antigen to target prostate cancer” (Bioorg Med Chem Lett, 2020)
pIC50: −log10 of the molar value. Residues, ends and D or L forms follow the SMILES beside them. *: point of attachment. X1 = CCN(CC)C(=S)SCc1ccc(N*)cc1

Tests used:
Prostatic carcinoma cell = test: Antiproliferative activity against human prostate cancer cells assessed as reduction in cell viability after 24 hrs by resazurin dye based assay; type: functional
Method in brief: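 LNCaP (PSA-expressing) and PC3 (PSA-non-expressing) cells were co-treated with prodrug plus 1 μM CuSO4. Proliferation was read by resazurin assay at 24 h, and IC50 was derived.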

[1] = Cytotoxicity against human prostate epithelial cells assessed as reduction in cell viability after 24 hrs by resazurin dye based assay
[2] = molecular target: T1, Prostate-specific antigen (Homo sapiens, UniProt P07288); test: Prodrug activation assessed as PSA-mediated (unknown origin) [4-[[(2S)-2-[[(2R)-2-amino-3-hydroxy-propanoyl]amino]-4-methyl-pentanoyl]amino]phenyl]methyl N,N-diethylcarbamodithioate metabolite formation in presence of CuSO4 by LC-MS analysis; type: ADME
T1 sequence (P07288 whole entry): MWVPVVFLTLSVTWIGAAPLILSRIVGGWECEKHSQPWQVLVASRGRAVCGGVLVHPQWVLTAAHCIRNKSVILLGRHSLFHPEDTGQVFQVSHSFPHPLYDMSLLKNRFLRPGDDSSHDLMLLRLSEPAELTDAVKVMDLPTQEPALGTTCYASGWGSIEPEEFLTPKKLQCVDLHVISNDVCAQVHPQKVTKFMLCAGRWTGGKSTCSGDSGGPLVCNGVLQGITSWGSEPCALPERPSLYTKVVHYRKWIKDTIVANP
Method in brief: (§1)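 Prodrug was incubated with 20 μg/mL PSA enzyme and sampled from 5 min to 48 h. Samples were analysed by HPLC at 254 nm, and products were assigned by mass spectrometry (m/z).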

[3] = molecular target: T1, Prostate-specific antigen; test: Prodrug activation assessed as PSA-mediated (unknown origin) Cu(diethyldithiocarbamate)2 complex formation in presence of CuSO4 by LC-MS analysis; type: ADME; method in brief: as §1
[4] = molecular target: T1, Prostate-specific antigen; test: Prodrug activation assessed as PSA-mediated (unknown origin) compound cleavage measured up to 8 hrs by HPLC analysis
Method in brief: (§2)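 Prodrug incubated with 20 μg/mL PSA enzyme; samples taken at 5 min, 1 h, 2 h, 4 h, 8 h, 24 h and 48 h. Monitored by HPLC at 254 nm as percent prodrug remaining. Cleavage product identity confirmed by mass spectrometry.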

[5] = molecular target: T1, Prostate-specific antigen; test: Prodrug activation assessed as PSA-mediated (unknown origin) 4-((R)-2-((R)-2-amino-3-hydroxypropanamido)-4-methylpentanamido)benzyl diethyl-carbamodithioate metabolite formation by HPLC analysis; type: ADME; method in brief: as §2
[6] = Prodrug activation in human PC3 cell lysate assessed as peptide cleavage measured up to 4 hrs by HPLC analysis; type: subcellular; settings: pc-3, 4 h
Method in brief: (§3)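 Prodrug incubated with LNCaP or PC3 cell lysate. Cleavage followed over time by HPLC, with caffeine as reference, for up to 48 h.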

[7] = molecular target: T1, Prostate-specific antigen; test: Prodrug activation assessed as PSA-mediated (unknown origin) Cu(diethyldithiocarbamate)2 complex formation in presence of leucine aminopeptidase and CuSO4 after 14.5 mins by LC-MS analysis; type: ADME
[8] = molecular target: T1, Prostate-specific antigen; test: Prodrug activation in human LNCAP cell lysates assessed as PSA-mediated peptide cleavage measured up to 4 hrs by HPLC analysis; type: subcellular, Lysate; method in brief: as §3
[9] = molecular target: T1, Prostate-specific antigen; test: Prodrug activation assessed as PSA-mediated (unknown origin) diethyldithiocarbamate formation in presence of leucine aminopeptidase by LC-MS analysis; type: ADME
[10] = Prodrug activation in human PC3 cell lysate assessed as peptide cleavage measured up to 48 hrs by HPLC analysis; type: subcellular; settings: pc-3, 48 h; method in brief: as §3
[11] = molecular target: T2, Prostate-specific antigen (PSA) (Homo sapiens, UniProt P07288); test: Stability assessed as PSA-mediated (unknown origin) compound cleavage by measuring parent compound remaining after 48 hrs by HPLC analysis; type: ADME; settings: prostate-specific antigen (PSA) enzyme, read-out: Stability; method in brief: as §2
T2 sequence (P07288 whole entry): T1 sequence (P07288 whole entry)

[12] = molecular target: T1, Prostate-specific antigen; test: Prodrug activation assessed as PSA-mediated (unknown origin) Leu-PAB-DT metabolite formation measured up to 48 hrs by HPLC analysis; type: ADME; method in brief: as §2

CCN(CC)C(=S)SCc1ccc(NC(=O)CC[C@H](N)C(=O)O)cc1
pIC50 (Prostatic carcinoma cell): 6.10
pIC50 [1]: 4.82

CCN(CC)C(=S)SCc1ccc(NC(=O)[C@H](CC(C)C)NC(=O)[C@H](CO)NC(=O)[C@H](Cc2ccc(O)cc2)NC(=O)[C@H](Cc2ccc(O)cc2)NC(=O)[C@H](CO)NC(=O)[C@H](CO)NC(=O)[C@H](CCCNC(=N)N)NC(=O)[C@H](N)CO)cc1
Drug metabolism [2]: Metabolite_Detected
Drug metabolism [3]: Metabolite_Notdetected

CCN(CC)C(=S)SCc1ccc(NC(=O)[C@H](CC(C)C)NC(=O)[C@H](CCC(N)=O)NC(=O)[C@H](CC(C)C)NC(=O)[C@H](CCCCN)NC(=O)[C@H](CO)NC(=O)[C@H](CO)NC(=O)[C@H](Cc2c[nH]cn2)NC(C)=O)cc1 (Ac-HSSKLQL-X1)
Drug metabolism [4]: 100%
Drug metabolism [5]: Metabolite_Detected
Drug metabolism [6]: > 50%
Drug metabolism [7]: Metabolite_Detected
Drug metabolism [8]: 100%
Drug metabolism [9]: Metabolite_Notdetected

CCN(CC)C(=S)SCc1ccc(NC(=O)[C@H](CC(C)C)NC(=O)[C@H](CO)NC(=O)[C@H](Cc2ccc(O)cc2)NC(=O)[C@H](Cc2ccc(O)cc2)NC(=O)[C@H](CO)NC(=O)[C@H](CO)NC(=O)[C@@H](N)CCCNC(=N)N)cc1 (H-RSSYYSL-X1)
Drug metabolism [10]: Metabolite_Notdetected
Drug metabolism [7]: Metabolite_Detected
remaining at 48 h [11]: 30%
Drug metabolism [8]: 100%
Drug metabolism [9]: Metabolite_Notdetected
Drug metabolism [12]: Metabolite_Detected
